Measured values reported in ChEMBL document CHEMBL1156347, “Immunomodulatory constituents from an Ascomycete, Eupenicillium crustaceum, and revised absolute structure of macrophorin D” (J Nat Prod, 2001).
≈ marks a conversion by molar mass, not a printed value.

Key:
[1] = Immunosuppressant activity in mouse T cells assessed as inhibition of concanavalin A-induced cell proliferation; assay type: functional, cell-based
Procedure, shortened: (§1)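 Splenic lymphocytes from male BALB/c mice aged 7-11 weeks, stimulated with concanavalin A (T cells) or LPS (B cells). Proliferation read as formation of MTT-formazan from exogenous MTT in the lymphocytes. Seven concentrations tested, each point the mean of 3 experiments. IC50 read from the concentration-versus-proliferation curve.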

[2] = Immunosuppressant activity in mouse B cells assessed as inhibition of LPS-induced cell proliferation; assay type: functional, cell-based; procedure, shortened: as §1
T-cell = assay: Ratio of IC50 for mouse T cells proliferation to IC50 for mouse B cells proliferation; assay type: functional

| SMILES | IC50 [1] [µg/mL] | IC50 [2] [µg/mL] | Ratio IC50 (T-cell) |
| --- | --- | --- | --- |
| C=C1CC[C@H]2C(C)(C)CCC[C@]2(C)[C@H]1C[C@@]12O[C@@H]1C(=O)C(COC(=O)C[C@@](C)(O)CC(=O)O)=CC2=O | 4.5 (≈ 8.95 µM) | 2 (≈ 3.98 µM) | 2 |
| C=C1CC[C@H]2C(C)(C)CCC[C@]2(C)[C@H]1C[C@@]12O[C@@H]1C(=O)C(CO)=CC2=O | 0.5 (≈ 1.39 µM) | 0.25 (≈ 0.697 µM) | 2 |
| Cn1cnc([N+](=O)[O-])c1Sc1ncnc2[nH]cnc12 [AZATHIOPRINE] | 2.7 (≈ 9.74 µM) | 2.7 (≈ 9.74 µM) |  |
| C=CC[C@@H]1/C=C(\C)C[C@H](C)C[C@H](OC)[C@H]2O[C@@](O)(C(=O)C(=O)N3CCCC[C@H]3C(=O)O[C@H](/C(C)=C/[C@@H]3CC[C@@H](O)[C@H](OC)C3)[C@H](C)[C@@H](O)CC1=O)[C@H](C)C[C@@H]2OC [TACROLIMUS ANHYDROUS] | 1.5e-05 (≈ 1.87e-05 µM) | 0.0016 (≈ 0.00199 µM) |  |
